# Screens: PubChem, Sanford-Burnham Center for Chemical Genomics
# Hits are enriched below; roughly 1.8% of the tested compounds scored in any of these assays.
# Lipid droplet: modulators of hepatic lipid droplet formation | AML12 mouse hepatocytes, oleate lipid droplets, BODIPY imaging | inhibition, % at 6.5 µM | 240,000 compounds, 0.4% hits | AID 1656;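 active = lipid droplet intensity inhibited by at least 50%, with more than 500 cells counted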
#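 material = mouse AML12 hepatocyte cell line, fixed after treatment | also added = 100 µM oleic acid challenge | doses = compound at 6.5 µM only | schedule = overnight exposure | technique = Image-based BODIPY and DAPI two-channel analysis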
# H9c2 TAG inh: reduces triacylglycerol accumulation in H9c2 cells; Nile Red lipid (TAG) fluorescence; cells loaded with 200 µM oleic acid; inhibition, % at 12.5 µM; 230,000 compounds, 0.66% hits; AID 651582;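 active = pattern-corrected inhibition of lipid staining of at least 50% with the nuclear-stain viability signal not falling by more than 50%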;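 note: 0% = DMSO wells and 100% = triacsin C control wells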
# 697 NFkB inh: inhibitors of the PMA/ionomycin-induced NF-kB reporter in 697 B cells. 330,000 compounds, 0.33% hits. AID 435022. 697 B-cell NF-kB luciferase reporter, 16 h. inhibition, % at 4 µM; in the data active = inhibition above about 35%
# hiPSC survival: hiPSC single-cell survival enhancement; ATPlite luminescence; 100% = ROCK inhibitor wells, 0% = DMSO; survival enhancement, % at 20 µM; AID 602274; 360,000 compounds, 0.044% hits; in the data active = survival enhancement above about 18%;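 note: cells exposed to compounds for 16 hours before the ATP read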
# Gli-Sufu block: blocks Gli-Sufu signaling in a luciferase reporter. AID 588413. 340,000 compounds, 0.74% hits. inhibition, % at 5 µM. Sufu-KO-LIGHT fibroblasts, Gli luciferase reporter luminescence;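 active = inhibition above about 55%, limit read from the data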;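 note: 0% = DMSO-treated cells and 100% = wells with medium but no cells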
# Jurkat NFkB inh: lowers PMA/ionomycin-induced NF-kB signal in Jurkat cells | AID 435003 | inhibition, % at 4 µM | PMA/ionomycin-induced NF-kB luciferase reporter, luminescence | 330,000 compounds, 0.53% hits; in the data active = inhibition above about 50%
# Jurkat NFkB conf: lowers PMA/ionomycin-induced NF-kB signal in Jurkat cells | shares compounds with Jurkat NFkB inh | Jurkat NF-kB luciferase, 16 h | inhibition, % at 4 µM | 2,700 compounds, 27% hits | AID 435020;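 active = inhibition reaching about 45% at 4 µM in either replicate, limit read from the data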;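 note: plate controls were PMA/ionomycin stimulated DMSO wells for no effect and unstimulated DMSO wells for full effect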
# 697 NFkB conf: inhibitors of the PMA/ionomycin-induced NF-kB reporter in 697 B cells, retest | shares compounds with 697 NFkB inh | 2,000 compounds, 35% hits | inhibition, % at 4 µM | 697 B-cell NF-kB luciferase, 16 h; in the data active = inhibition mostly above about 28%, no sharp cut-off; inactive = mostly below about 22%
# An asterisk follows results filed as active; i = inactive; / = no result given.
SMILES,Lipid droplet,H9c2 TAG inh,697 NFkB inh,hiPSC survival,Gli-Sufu block,Jurkat NFkB inh,Jurkat NFkB conf,697 NFkB conf
COc1ccc2nc(NC(=O)c3ccoc3C)sc2c1,-1,/,-251,-5,-78,-191,-92,-324
COc1ccc2nc(NC(=S)N(C)C)sc2c1,14,/,-319,0,-42,-170,-52,-226
Cc1cc(N2CCOCC2)n2ncc(-c3ccc(Cl)cc3)c2n1,18,31,-361,0,-15,-157,-24,-230
Cc1ccc(N/C=C/C(=O)c2ccccc2)cc1Br,3,/,-282,0,-85,-158,-72,-183
CCCOc1ccc(/C=N/Nc2ccccn2)cc1OC,2,-9,-120,-1,34,-172,-29,/
CC(=O)Nc1ccc(S(=O)(=O)N2CCC(C(=O)NC3CCCC3)CC2)cc1,-3,/,0,0,4,16,/,/
CC(C)Cc1cc(C(C)(C)C)ccc1OC(=S)N(C)C,-4,15,40*,-1,-5,51*,60*,33*
C=CCn1c(=S)[nH]c2cc(C(=O)N3CCN(c4ccccc4OC)CC3)ccc2c1=O,/,5,-7,0,8,-7,/,/
COc1ccc(OC)c(CN2CCCCCC2)c1,-10,/,17,0,6,0,/,/
COc1cccc(NC(=O)Nc2cccc(C(=O)O)c2)c1,0,0,57*,-1,-22,70*,50*,58*
c1ccc(-c2ccc(-c3nc(-c4ccccn4)no3)cc2)cc1,-6,/,39*,-6,81*,77*,81*,36*
Cn1c2c(c(=O)n(C)c1=O)C(C(F)(F)F)(C(F)(F)F)N=C(c1ccc(Cl)cc1)N2,/,/,97*,1,88*,71*,86*,8
COc1cc(NC(=O)c2ccco2)c(OC)cc1NC(=O)CCC(=O)Nc1cc(C)ccc1C,/,/,12,0,7,21,/,/
CCOC(=O)CC1COc2ccccc2N1C(=O)c1cccc([N+](=O)[O-])c1 (stereo unspecified),-5,/,6,-1,-13,1,/,/
Cc1cc([N+](=O)[O-])nn1Cc1ccccc1F,/,22,51*,0,-26,97*,62*,76*
N/C(=N\OC(=O)c1ccccc1Cl)c1cccc([N+](=O)[O-])c1,-2,-7,-235,-1,-80,-172,-101,/
O=C(CCS(=O)(=O)c1ccccc1)Nc1ccc(-c2nc3ccccc3s2)cc1,8,8,-382,-4,-90,-161,-96,-275
Cc1ccc(-c2csc(NC(=O)C3CCN(S(=O)(=O)c4cccs4)CC3)n2)cc1,0,/,62*,-1,2,63*,73*,67*
Cc1ccc(/C=N/Nc2nc3ccccc3s2)o1,22,/,-414,-2,-27,-187,-76,-240
COc1ccc2c(c1OC)C(=O)N(c1cccc(C)c1)C2,10,0,-143,-4,-74,-104,/,/
N#Cc1c(NC(=O)CSc2ncn[nH]2)sc2c1CCCC2,15,-5,62*,0,22,52*,47,47*
CC1(C)Cc2c(sc(NC(=O)C(=O)N3CCCCC3)c2C(N)=O)CO1,1,/,9,0,1,-10,/,/
Clc1ccc(/C=C/c2nc3ccccc3[nH]2)cc1,/,/,-366,-4,-171,-195,-111,-333
Cc1ccc(NC(=O)c2cnn(-c3ccccc3)c2C)cc1,14,/,-264,0,-100,-153,-105,-307
CN[C@H]1CCc2cc(OC)c(OC)c(OC)c2-c2ccc(OC)c(=O)cc21,/,41,-330,-3,45,72*,66*,-210
Cc1ccc(Nc2nc(N)c3ccccc3n2)cc1Cl,-2,/,-321,-1,-58,-167,-120,-372
CN(Cc1nc(-c2cccs2)no1)CC(O)c1ccccc1 (stereo unspecified),-13,-7,2,-1,-30,-9,/,/
Cc1cc(C(=O)Cn2nnc3ccccc3c2=O)c(C)n1-c1ccccc1F,2,5,i,-4,-3,-118,/,i
